The list is not random: actives were taken first. Their share in the collection is about 0.55%.
V1aR counter: V1a receptor agonism, counter-screen for OXTR agonists | P37288 | CHO-V1R cells, Fluo-8 calcium fluorescence, agonist mode; 0% DMSO, 100% 3 nM vasopressin | activation, % at 3 µM | actives 0.25% (n = 320,000) | AID 2797;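 active = activation above the mean activation of all tested compounds plus 3 SD, per screening run, cut at about 20% in these data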;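 also: signal is peak over basal fluorescence ratio across a 100 second FLIPR read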
Target sequence (P37288 whole entry, looked up): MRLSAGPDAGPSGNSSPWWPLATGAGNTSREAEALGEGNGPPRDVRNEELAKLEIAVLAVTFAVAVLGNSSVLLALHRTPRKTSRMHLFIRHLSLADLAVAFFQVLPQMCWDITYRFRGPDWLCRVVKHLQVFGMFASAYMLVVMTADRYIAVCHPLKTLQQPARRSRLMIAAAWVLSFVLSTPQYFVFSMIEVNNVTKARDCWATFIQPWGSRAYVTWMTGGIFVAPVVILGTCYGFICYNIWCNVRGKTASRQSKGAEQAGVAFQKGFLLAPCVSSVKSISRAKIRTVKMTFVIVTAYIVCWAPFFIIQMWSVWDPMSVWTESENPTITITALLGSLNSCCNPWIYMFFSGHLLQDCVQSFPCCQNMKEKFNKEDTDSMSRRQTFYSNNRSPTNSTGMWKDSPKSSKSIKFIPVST
OXTR potentiator: human OXTR potentiation; P30559; CHO-OTR cells, Fluo-8 calcium fluorescence, potentiator mode; 0% = oxytocin EC15, 100% = EC100; activation, % at 3 µM; actives 0.061% (n = 320,000);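 active = activation above that plate's cutoff, the mean activation of tested compounds plus 3 SD, cut at about 6.6% in these data, passing the limit was not always enough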;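 also: 100% uses oxytocin at 75 nM as the full agonist control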
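System: human OTR in CHO cells; Also added: sub-maximal oxytocin, roughly EC15; Timing: compound 6 min at room temperature before oxytocin, 100 s read; Technique: Fluo-8 intracellular calcium fluorescence, ex 470-495, em 515-575 nm; Controls: oxytocin EC15 low and EC100 high; Replication: singlicate.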
TRPN1 ag: agonists of zebrafish TRPN1 channel. HEK293 zebrafish TRPN1-YFP, Fluo-8 calcium fluorescence; 100% = response to 87 µM carbachol. activation, % at 3 µM. actives 0.18% (n = 220,000). AID 1424;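 active = activation above its plate's cutoff, the mean activation of test wells on that plate plus 3 SD, cut at about 19% in these data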;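 also: 0% = DMSO alone and 100% = 87 µM carbachol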
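Material: zebrafish TRPN1-YFP in HEK293 cells. Doses: one dose of 3 µM, 0.3% DMSO. Incubation: dye 1 h 37 °C plus 30 min RT. Measured by: intracellular calcium fluorescence with Fluo-8.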
OXTR agonist: human OXTR agonism | CHO-OTR cells, Fluo-8 calcium fluorescence; normalized: DMSO 0%, oxytocin 100% | activation, % at 3 µM | actives 0.32% (n = 320,000);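 active = activation above the mean of all tested compounds plus 3 SD, cutoff set per screening run, cut at about 20% in these data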;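 also: peak over basal fluorescence ratio from a 100 s FLIPR kinetic read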
TRPML3 ag: agonists of human TRPML3 channel; Q8TDD5; AID 1448; HEK293 TRPML3-YFP, Fluo-8 calcium fluorescence; 100% = the carbachol control signal; actives 0.29% (n = 220,000); activation, % at 3 µM;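 active = activation above its plate's cutoff, the mean activation of the plate's test wells plus 3 SD, cut at about 12% in these data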;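 also: 0% = DMSO only wells and 100% = carbachol wells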
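Material: HEK293 cells stably carrying human TRPML3-YFP; compound dosing: single dose, 3 µM final nominal compound, 0.3% DMSO final; incubation: 1-h 37 °C dye load, 5-s basal, 120-s post-compound reads; technique: Fluo-8 intracellular calcium fluorescence, excitation 470-495 nm, emission 515-575 nm; read-out basis: percent activation from peak-to-basal fluorescence ratio, scaled between DMSO and carbachol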
The depositor's hits bear a star; . = not tested or not shown.

SMILES	V1aR counter	OXTR potentiator	TRPN1 ag	OXTR agonist	TRPML3 ag
NC(=S)NNC(=O)C12CC3CC(CC(C3)C1)C2	22.7*	-16.6	28.5*	33.8*	2.9
CC(=O)Nc1ccc(S(=O)(=O)N(C)C2CCN(C)CC2)cc1	0.5	-7.3	.	0.5	.
Fc1ccc(NC(=S)NNc2ncc(C(F)(F)F)cc2Cl)c(F)c1	15.2	-26.1	23.1*	15.5	13.6*
COc1cc(-c2n[nH]c(=S)n2/N=C/c2cccn2C)cc(OC)c1OC	51.1*	-21.6	64.2*	72.5*	34.6*
O=C(NCc1ccc(F)cc1)c1cccc2c1C(=O)c1ccc(N3CCC(Cc4ccccc4)CC3)cc1S2(=O)=O	27.3*	-11.6	.	20.2*	.
CCOc1ccc(-c2c(C(=O)N/N=C/c3ccc(OC(C)C)cc3)nnn2-c2nonc2N)cc1	22.6*	8.1	1.8	21.3*	1.0
COc1ccc(NC(=O)COC(=O)c2cc(=O)c3ccccc3o2)cc1OC	1.1	-2.1	.	0.1	.
COCc1nnc(SCC(=O)Nc2cccc(Cl)c2C)n1-c1ccccc1	0.3	-7.0	-1.0	1.5	0.2
COCCCn1c(SCC(=O)N2CCOCC2)nnc1-c1ccco1	-0.3	-0.8	.	0.3	.
Cc1onc(-c2c(Cl)cccc2Cl)c1C(=O)NCCc1ccncc1	2.0	-10.3	.	0.1	.
CNC[C@H]1Oc2ccc(NC(=O)C3CCCCC3)cc2CC(=O)N([C@H](C)CO)C[C@@H]1C	2.4	-3.9	.	1.5	.
CCCOc1ccc(/C(O)=C2\C(=O)C(=O)N(c3ccccn3)C2c2ccccc2F)cc1C (configuration not stated)	9.3	-0.2	.	-0.6	.
O=C(/C=C/c1ccco1)OCC(=O)c1ccc(OC(F)F)cc1	0.8	-5.7	.	-1.6	.
Cc1ccc(N2C(=O)c3cccc4c(C(=O)O)ccc(c34)C2=O)cc1	1.2	-1.2	1.2	0.8	1.1
COc1cc(/C=C2\SC(=S)N(NC(=O)c3ccc(O)c(OC)c3)C2=O)ccc1O	28.9*	-25.6	.	36.8*	.
COC(=O)c1cccc(NC(=O)NC(=O)c2ccccc2Cl)c1	-1.1	-9.9	1.9	-1.2	0.1
COc1ccc(C(CNC(=O)C(C)Oc2ccc(Br)cc2)N2CCCC2)cc1 (configuration not stated)	1.9	-0.5	.	2.0	.
CCOc1ccc(NS(=O)(=O)c2ccc(C(=O)NCC(c3ccco3)N(C)C)cc2)cc1 (configuration not stated)	22.6*	-16.8	.	26.1*	.
Cc1ccccc1C(=O)NNC(=S)NC(=O)c1cccs1	64.6*	-8.7	.	36.1*	.
Cc1ccc(NS(=O)(=O)c2ccc(C(=O)NCc3ccccn3)cc2)cc1	30.9*	-16.0	.	25.0*	.
CCOc1ccc(C(C)=O)cc1COc1ccc(C)nc1[N+](=O)[O-]	-0.5	1.4	.	0.3	.
O=C1NC(=S)S/C1=C\C=C\c1ccc([N+](=O)[O-])o1	.	.	20.9*	.	11.0
COc1ccc(C(=O)NNC(=S)NC(=O)c2cc(-c3ccccc3)nc3ccccc23)cc1	27.6*	-20.8	21.9*	35.4*	6.5
O=C(NC1CCCCC1)N1CCCc2ccccc21	-1.1	-1.4	-2.0	-2.4	0.3
COCCCN1CCN(C2Cc3ccccc3Sc3ccc(Cl)cc32)CC1 (configuration not stated)	4.7	-1.9	0.9	6.3	1.1
SMILES	V1aR counter	OXTR potentiator	TRPN1 ag	OXTR agonist	TRPML3 ag
CC1CCCC(NC(=O)c2ccc3snnc3c2)C1C (configuration not stated)	-0.9	1.2	.	-0.6	.
O=C(Nc1ccccc1N1CCOCC1)C1CCN(S(=O)(=O)c2ccccc2F)CC1	1.2	-5.9	1.4	-0.9	0.4
CC(C)c1c(C(=O)N/N=C/c2ccc(C(F)(F)F)cc2)nnn1-c1nonc1N	78.9*	-8.0	.	66.0*	.
Cc1cccc(C(=O)OCC(=O)N2CCCCCC2)c1	0.4	-0.2	.	0.0	.
CC(C)CCN1C(=O)c2cccc3c(N)ccc(c23)C1=O	169.6*	-20.4	.	128.3*	.
CC1CCN(c2ccc3c(c2)S(=O)(=O)c2cccc(C(=O)NCc4ccc(F)cc4)c2C3=O)CC1	4.1	-2.4	.	5.2	.
CN(CC(=O)NC(=O)NCc1ccccc1)CC(=O)Nc1ccc(Cl)c(C(F)(F)F)c1	3.4	-14.9	.	1.8	.
Cc1ccc(S(=O)(=O)Nc2ccc(NC(=O)c3c(F)c(F)c(F)c(F)c3F)cc2)cc1	27.3*	-17.2	26.5*	36.7*	5.1
O=[N+]([O-])c1ccc(Sc2cccc[n+]2[O-])c2nonc12	.	.	34.8*	.	14.4*

Bioassay records: PubChem BioAssay, The Scripps Research Institute Molecular Screening Center
